Broadly, the IC50 is the concentration that gives 50% inhibition.

Active and inactive are the calls of the source. The calls are words filed in the database; no cut-off is given here.

This note sets out measurements from ChEMBL document CHEMBL4219179, “Small-molecules that bind to the ubiquitin-binding motif of REV1 inhibit REV1 interaction with K164-monoubiquitinated PCNA and suppress DNA damage tolerance” (Bioorg Med Chem, 2018).

Data set [1] deals with T1, DNA repair protein REV1 (Homo sapiens) (UniProt Q9UBZ9).
T1 sequence (whole entry): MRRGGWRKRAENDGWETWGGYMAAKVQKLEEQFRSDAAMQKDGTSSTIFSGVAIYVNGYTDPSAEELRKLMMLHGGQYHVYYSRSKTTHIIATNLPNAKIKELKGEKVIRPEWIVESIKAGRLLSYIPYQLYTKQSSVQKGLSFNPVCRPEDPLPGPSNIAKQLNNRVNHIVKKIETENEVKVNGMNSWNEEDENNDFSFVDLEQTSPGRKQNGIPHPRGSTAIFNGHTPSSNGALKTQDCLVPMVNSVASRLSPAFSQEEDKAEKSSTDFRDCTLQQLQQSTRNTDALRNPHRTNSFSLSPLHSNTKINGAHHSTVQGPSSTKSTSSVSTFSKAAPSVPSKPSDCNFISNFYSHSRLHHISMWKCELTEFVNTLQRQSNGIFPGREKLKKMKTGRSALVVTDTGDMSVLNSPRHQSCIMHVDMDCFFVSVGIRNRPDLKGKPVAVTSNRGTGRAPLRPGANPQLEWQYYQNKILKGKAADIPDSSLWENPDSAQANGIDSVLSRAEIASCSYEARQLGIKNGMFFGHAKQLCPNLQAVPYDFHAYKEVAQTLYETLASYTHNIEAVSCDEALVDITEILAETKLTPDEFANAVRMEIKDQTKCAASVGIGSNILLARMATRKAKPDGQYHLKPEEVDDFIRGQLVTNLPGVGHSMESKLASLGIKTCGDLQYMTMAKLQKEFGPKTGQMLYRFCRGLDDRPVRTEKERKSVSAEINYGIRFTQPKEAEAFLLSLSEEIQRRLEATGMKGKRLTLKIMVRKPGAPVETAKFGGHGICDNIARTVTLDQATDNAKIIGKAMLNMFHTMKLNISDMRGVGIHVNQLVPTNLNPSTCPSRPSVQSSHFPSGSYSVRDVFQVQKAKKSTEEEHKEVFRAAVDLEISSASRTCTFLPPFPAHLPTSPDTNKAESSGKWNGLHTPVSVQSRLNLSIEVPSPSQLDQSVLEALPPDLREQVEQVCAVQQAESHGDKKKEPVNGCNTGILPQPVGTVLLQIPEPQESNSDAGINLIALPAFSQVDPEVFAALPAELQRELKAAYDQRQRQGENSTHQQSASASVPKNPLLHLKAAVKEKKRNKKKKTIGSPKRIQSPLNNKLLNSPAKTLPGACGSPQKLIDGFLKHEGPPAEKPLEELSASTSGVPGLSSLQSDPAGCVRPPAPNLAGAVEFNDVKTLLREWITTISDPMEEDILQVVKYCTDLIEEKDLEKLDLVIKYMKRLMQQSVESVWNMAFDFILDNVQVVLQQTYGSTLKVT
In words: Inhibition of REV1 in human U2OS cells assessed as potentiation of 4-hydroxycyclophosphamide-induced cytotoxicity by measuring reduction in colony formation at 75 uM incubated for 24 hrs after 24 hrs 4-hydroxycyclophosphamide-exposure followed by culture medium replacement with fresh medium and measured after 7 days by crystal violet staining based assay relative to control. The format is cell-based. A digest of the protocol:
(§1)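 U2OS cells, 300 per well, settled overnight, then given cisplatin or 4-hydroxycyclophosphamide at the stated final level. After 24 h, compound or DMSO added; medium replaced after another 24 h and cells grown 7 days. Formaldehyde fixation, 0.5% crystal violet staining, colonies of more than ~40 cells counted; triplicates, survival set to 1 for vehicle (saline for cisplatin, DMSO for 4-HC).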

A short description of data set [2]: Solubility of the compound in sodium phosphate buffer at pH 7. The format is physicochemical.
Data set [3] can be described thus: Inhibition of biotin/Avi-tagged UbPCNA binding to recombinant human N-terminal His-tagged REV1 deletion mutant BRCT/UBM1/UBM2 domain expressed in Escherichia coli BL21(DE3) measured after 1 hr by AlphaScreen assay. The gist of the method:
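AlphaScreen with 200 nM biotin-AviTag-Ub-PCNA (enzymatically K164-ubiquitinated) and 40 nM N-His REV1 in PBS pH 7.4, 0.1% BSA, 0.05% Tween-20, with serial compound dilutions. Ni-chelate acceptor beads added, streptavidin donor beads after 1 h, read 1 h later; dose-response fitted on final concentrations.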
On the technique in general: Bead proximity is the source of the signal in Alpha formats.

The target of data set [4] is T1, DNA repair protein REV1 (Homo sapiens). The experiment in a line: Inhibition of REV1 in human HeLa cells assessed as reduction in 2.5 J/m2 UV light-induced cyclopyrimidine dimer removal at 150 uM by epi-fluorescence microscopic analysis. It counts as cell-based. The gist of the method: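 HeLa cells on coverslips given 0 or 2.5 J/m² UVC (254 nm), then DMSO or 150 µM compound. Fixed at time points up to 24 h, denatured in 2 M HCl and stained with anti-CPD (TDM-2). Epifluorescence mean green intensity per DAPI-defined nucleus; two-tailed t-test.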

For data set [5] the target is unchanged. The experiment in a line: Inhibition of REV1 in human WTK1 cells assessed as suppression of 0 to 128 J/m2 UV light-induced HPRT gene mutation by measuring reduction in number of resistant clones at 150 uM dosed Immediately following UVC treatment and measured after 21 hrs. A digest of the protocol:
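WTK-1 cells cleansed (CHAT, then THC) and conditioned in horse serum; 2×10^6 cells given UVC 0–128 J/m², then DMSO or 150 µM compound for 21 h. Survival plated at 1.6 cells/well (PE0, PE6). After 5 days' expression, 5,000 cells/well in 0.5 µg/mL 6-thioguanine; colonies scored after 11–12 days; mutation frequency normalized to plating efficiency.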

Data set [6] concerns U2OS. The experiment in a line: Cytotoxicity against human U2OS cells assessed as reduction in colony formation at 75 uM incubated for 24 hrs followed by culture medium replacement with fresh medium and measured after 7 days by crystal violet staining based assay relative to control. The format is cell-based. The gist of the method:
as §1

In data set [7] the target is T1, DNA repair protein REV1 (Homo sapiens). The experiment in a line: Binding affinity to recombinant human REV1 UBM1/UBM2 domain (137 residues) expressed in Escherichia coli BL21(DE3) assessed as increase in NOE peaks at 200 uM by STD NMR spectral analysis. A digest of the protocol: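 STD NMR at 280 K with 10 µM protein and 200 µM compound. Saturation by a train of 30 ms Gaussian pulses for 4 s, on resonance at 0 ppm and off resonance at -40 ppm; 256 on/off FIDs recorded. REV1 UBM1-UBM2 expressed as for REV1 (His-tagged, Ni-NTA), tag removed by […].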

Data set [8] has the same target. The experiment in a line: Inhibition of UbPCNA binding to EGFP-tagged REV1 (unknown origin) expressed in human U2OS cells assessed as reduction in cisplatin-induced recruitment of EGFP-REV1 to PCNA foci on chromatin at 150 uM treated after 3.5 hrs cisplatin exposure and measured 6 hrs after post dose by immunostaining based confocal microscopic analysis. It counts as cell-based. A digest of the protocol: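 U2OS cells transfected with pEGFP-REV1. Two days later, 33 µM cisplatin for 3.5 h, then released into DMSO or 150 µM compound for 6 h. CSK/Triton pre-extraction, PFA fixation, methanol, PCNA (PC10) immunostain, confocal imaging. Pearson coefficient of PCNA vs REV1 per DAPI-defined nucleus; n=32–37 cells, two-tailed t-test.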

The target is the same in data set [9]. In words: Inhibition of REV1 in human U2OS cells assessed as potentiation of cisplatin-induced cytotoxicity by measuring reduction in colony formation at 75 uM incubated for 24 hrs after 24 hrs cisplatin exposure followed by culture medium replacement with fresh medium and measured after 7 days by crystal violet staining based assay relative to control. The format is cell-based. A digest of the protocol:
as §1

Data set [10] has as its system U2OS. The experiment in a line: Cytotoxicity against human U2OS cells expressing EGFP-tagged REV1 (unknown origin) at 150 uM. The format is cell-based.
In data set [11] the target is T1, DNA repair protein REV1 (Homo sapiens). The experiment in a line: Binding affinity to recombinant human REV1 UBM2 domain assessed as chemical shift perturbations on alpha-helix at REV1 UBM2 to compound molar ratio of 1:10 by [1H,15N]-HSQC NMR spectral analysis. A digest of the protocol: (§2)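 15N-labeled REV1 UBM2 in 20 mM sodium phosphate pH 7.0, 100 mM NaCl, titrated at protein:compound ratios 1:2, 1:4, 1:6, 1:8 and 1:10. 1H and 15N shifts of displaced peaks tracked at each point; weighted average shift δav(NH) = [(δH² + (δN/5)²)/2]^1/2 per backbone amide.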

Data set [12] has the same target. The experiment in a line: Binding affinity to recombinant human REV1 UBM2 domain assessed as chemical shift changes by [1H,15N]-HSQC NMR spectral analysis. The gist of the method: as §2

Regarding `O=C1CN(C(=O)CCc2cc(I)c(Oc3ccc(O)cc3)c(I)c2)CCN1`, the results for the fold change (FC) in [1], in data set [6] and in [9] were 10, 2 and 10, respectively. Moreover, in data set [2], the solubility result is “Insoluble”. Besides, the IC50 in data set [3] was 3.4 µM. Further, the inhibition entry in [4], in data set [5] and in data set [8] was “Active” each time. In data set [7], the outcome was Active.

Regarding `Cl.O=C(CCc1cc(I)c(Oc2ccc(O)cc2)c(I)c1)N1CCNCC1`, the Activity result in [10] was “Toxic”; in [12], “Dose-dependent effect”. In data set [2], the solubility entry was “Soluble”. Further, the IC50 in data set [3] amounted to 9.7 µM. Moreover, the result in data set [11] and in [7] was Active.
